High-throughput results from PubChem BioAssay.
Shown are actives, neighbours in structure and some others; about 4.5% of the full set was active somewhere.
MDM2 E3 inh = MDM2-luciferase reporter signal enhancers, primary screen, MDM2 E3 ligase inhibitor project, cell-based, luminescence, 1536-well | E3 ubiquitin-protein ligase Mdm2 (Homo sapiens), Q00987 | cell-based MDM2 ubiquitination luciferase reporter, 2 h; 0 = plate control, 100 = twice control, blank-subtracted | signal enhancement, % at 5 µM | 0.11% of 210,000 active;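 active means signal enhancement of 30% or more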;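 further: luminescence tracks abundance of the self-degrading MDM2-luciferase fusion protein; higher signal means inhibition of MDM2 E3 ligase activity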
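Buffer or medium: Cells held in DMEM | Assay system: Stable mammalian line carrying autodegrading MDM2–luciferase fusion reporter | Quantity: 2000 cells/well | Times: 4 h settle plus 2 h compound, 37 °C | Doses: One concentration, 5 µM, with 0.2% DMSO | Technique: Luminescence with SteadyLite reagent, 15 min at room temperature | Benchmarks: Plate controls and plate blanks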
STAT1 activator = STAT1 signaling activators, primary screen, cell-based, HTS, luciferase reporter | NIH 3T3 STAT1-luciferase reporter, IFN-gamma, luminescence; 100% = IFN-gamma alone, no compound | activation (% of control), % at 5.5 µM | 2.6% of 200,000 active | AID 932, 2007;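 active means activation above the screen-wide mean activation plus 3 SD, cut at about 130% in these data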;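 further: raw ratio to IFN-gamma control signal so 100% means no change and 0% no light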
AHR act = AHR activators, primary screen, cell-based, luminescence, luciferase reporter, human. AID 2796, 2010. Aryl hydrocarbon receptor (Homo sapiens), P35869. AHR-responsive luciferase reporter cells. 2.5% of 320,000 active. activation, % at 5 µM; in the data active means activation above about 47%;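 further: 0% = vehicle wells and 100% = reference agonist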
Target sequence (P35869 whole entry, looked up): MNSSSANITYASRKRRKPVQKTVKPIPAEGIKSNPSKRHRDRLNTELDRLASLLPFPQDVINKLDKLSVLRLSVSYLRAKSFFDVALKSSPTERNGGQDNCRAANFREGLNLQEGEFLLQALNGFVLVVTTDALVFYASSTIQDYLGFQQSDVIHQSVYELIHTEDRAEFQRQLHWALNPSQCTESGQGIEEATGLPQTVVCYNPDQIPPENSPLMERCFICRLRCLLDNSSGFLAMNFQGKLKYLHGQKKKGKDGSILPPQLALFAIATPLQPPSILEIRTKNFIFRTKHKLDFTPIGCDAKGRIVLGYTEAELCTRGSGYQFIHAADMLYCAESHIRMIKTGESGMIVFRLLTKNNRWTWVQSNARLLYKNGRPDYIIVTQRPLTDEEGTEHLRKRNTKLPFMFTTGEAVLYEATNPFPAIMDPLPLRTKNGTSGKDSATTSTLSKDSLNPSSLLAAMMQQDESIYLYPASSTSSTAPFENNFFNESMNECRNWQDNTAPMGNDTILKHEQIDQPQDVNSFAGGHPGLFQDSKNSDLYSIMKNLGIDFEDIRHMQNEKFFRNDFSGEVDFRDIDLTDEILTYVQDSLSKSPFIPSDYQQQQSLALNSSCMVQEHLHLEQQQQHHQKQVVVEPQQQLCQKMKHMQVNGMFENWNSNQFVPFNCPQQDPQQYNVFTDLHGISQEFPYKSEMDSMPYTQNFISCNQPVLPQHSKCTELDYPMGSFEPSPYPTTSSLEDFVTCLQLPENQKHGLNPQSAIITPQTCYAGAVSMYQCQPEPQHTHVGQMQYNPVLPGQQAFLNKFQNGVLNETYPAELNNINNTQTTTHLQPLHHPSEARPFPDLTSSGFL
PERK inhibitor = block of dimerizer-induced PERK translation repression, primary screen, PERK inhibitor project, CHO PERK-DD cells, SEAP luminescence, HTS; Eukaryotic translation initiation factor 2-alpha kinase 3 (Homo sapiens), Q9NZJ5; AID 1416, 2008; CHO PERK-DD fusion, SEAP luminescence translation reporter; inhibition, % at 5.6 µM; 0.17% of 220,000 active;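 active means inhibition above the mean inhibition of all tested compounds plus 3 SD, set separately per screening campaign, cut at about 2.9% in these data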;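 further: PERK kinase domain activated by AP20187 dimerizer at 100 nM; 0% = DMSO with dimerizer and 100% = rapamycin at 8.4 µM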
APP 5'UTR act = activators of APP 5'UTR luciferase reporter, primary screen, SH-SY5Y cells | SH-SY5Y APP 5'UTR luciferase reporter, luminescence; zero percent = DMSO vehicle wells | activation, % at 2 µM | 1% of 190,000 active | AID 1276, 2008;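 active means activation above a set limit, based on mean plus 3 SD of controls, cut at about 140% in these data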
NF-kB neuron act = activators of NF-kB expression in neurons, primary screen, cell-based, HTS; human neuronal cells, NF-kB reporter expression; active compounds read high; fold change at 12.5 µM; 1.6% of 190,000 active; AID 1239, 2008; in the data active means fold change above about 3.3
AHR act confirm = AHR activators, confirmation, cell-based, luminescence, luciferase reporter, human; shares compounds with AHR act; human cells, AHR-responsive luciferase reporter; activation, % at 9 µM; 87% of 2,300 active; AID 2845, 2010; in the data active means activation above about 49%;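 further: HepG2 hepatoma cells carrying a DRE-driven firefly luciferase reporter; 0% = vehicle wells and 100% = reference agonist wells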
PXR act counter = human PXR activators, counter-screen for AHR activator project, cell-based, luciferase luminescence. shares compounds with AHR act. cell-based PXR reporter. activation, % at 11.6 µM. 88% of 2,300 active. AID 434939, 2010; in the data active means activation above about 11%;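 further: human hepatoma DPX-2 cells expressing full-length human PXR; 0% = DMSO and 100% = reference agonist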
Numbers without * were called inactive; x = not tested or not shown.

SMILES	MDM2 E3 inh	STAT1 activator	AHR act	PERK inhibitor	APP 5'UTR act	NF-kB neuron act	AHR act confirm	PXR act counter
O=c1c[n+]([O-])c2ccccc2n1OCc1c(F)cccc1F	-12	104	80*	0	2	1	92*	43*
Nc1c(C(=O)Nc2ccc(Cl)cc2)oc2ccccc12	-10	170*	107*	1	213*	5.6*	132*	60*
COc1ccccc1-n1cc(-c2ccc(C)cc2)[nH]c1=S	x	x	109*	x	x	x	87*	97*
COc1ccc(/C=C/C(=O)Nc2ccccc2C(=O)N2CCCC2)cc1	-8	116	9	-1	15	1	x	x
CCC(C)Oc1cc(-c2ccnc(Nc3cccc(Cl)c3)n2)ccn1 (stereo unspecified)	5	x	114*	x	x	x	72*	31*
Cc1csc(SCC(=O)Nc2ccc(Cl)cn2)n1	-15	106	98*	1	12	1.2	98*	x
COc1cc(S(=O)(=O)Nc2ccc(Br)cc2)ccc1N	-5	95	2	0	3	1	x	x
Brc1ccc(-c2csc(Nc3nc(-c4ccc(Br)cc4)cs3)n2)cc1	-13	x	85*	-1	x	x	116*	17*
COc1ccc(CCNC(=O)c2cnc3scc(C)n3c2=O)cc1OC	-6	98	105*	0	12	0.74	94*	40*
CN(C)c1ccc(Nc2ncnc3ccc(Br)cc23)cc1	x	x	92*	x	x	x	47	10
O=C(Cn1cnc2ccccc21)c1ccc(Br)cc1	-1	114	5	0	9	1.8	x	x
Cn1c(=O)n(CCc2ccccc2)c(=O)c2c1ncn2Cc1ccccc1	-1	110	81*	-1	16	0.66	95*	28*
Cc1ccc(-c2csc(-c3c[nH]c4ccccc34)n2)c(C)c1	-2	123	106*	1	31	2.5	115*	24*
COc1cc(/C=N/N(c2ccccc2)c2ccccc2)ccc1O	x	x	0	x	x	x	x	x
CC(C)c1nnc(NC(=O)CCC(=O)NC2CCCCCC2)s1	x	x	0	x	x	x	x	x
O=C(CN1CCCCC1)Nc1c2c(nc3ccccc13)N(c1ccccc1)CC2	-44	93	132*	1	24	1	107*	38*
C=CCOc1c(Br)cc(/C=N/NC(N)=O)cc1OC	-9	99	89*	0	17	0.98	112*	25*
Cc1cc(N)n(Cc2ccc(Cl)cc2)n1	-2	92	-1	1	25	1.1	x	x
CN1CCc2c(OCC(=O)NC3CCCCC3)cccc2C1=O	x	x	1	x	x	x	x	x
Oc1ccc2[nH]ccc2c1	-2	94	0	1	10	2.4	x	x
O=c1c(Cl)c2oc3ccccc3nc-2c2ccccc12	0	100	81*	0	4	0.83	123*	16*
CCn1c2ccccc2c2cc(NC(=O)N3CCOCC3)ccc21	-1	118	118*	0	20	1.5	99*	109*
O=C(CCN1C(=O)c2ccccc2C1=O)Nc1ccc(-c2cn3ccsc3n2)cc1	-11	114	102*	0	11	1.6	125*	25*
Cc1ccccc1C(=O)Nc1ccc(Br)c(C)n1	-34	121	88*	0	8	2.2	130*	52*
N#Cc1cccc2c1-c1ccccc1/C2=N/NC(N)=S	x	x	139*	x	x	x	117*	44*
SMILES	MDM2 E3 inh	STAT1 activator	AHR act	PERK inhibitor	APP 5'UTR act	NF-kB neuron act	AHR act confirm	PXR act counter
Cc1cc(Nc2ccc(Br)c(C)c2)n2nc(C)nc2n1	-1	92	85*	0	-1	1.3	46	12*
N/C(=N\OC(=O)c1ccc(Cl)cc1Cl)c1ccncc1	-40	x	1	1	x	x	x	x
COc1ccc(O)c(-c2cc(-c3cccs3)[nH]n2)c1	-2	115	87*	-1	50	2.3	138*	26*
COc1ccccc1-c1cc(-c2cc(Cl)ccc2O)n[nH]1	-6	100	32	0	24	1.3	x	x
COCCOC(=O)CSc1ncccc1-c1nc2cc(C)c(C)cc2[nH]1	-10	110	13	0	43	3	x	x
CC(C)C1=CC2=CCC3C(C)(C(=O)O)CCCC3(C)C2CC1 (stereo not drawn) (tested in a mixture with another compound)	x	x	3	x	x	x	x	x
CCOC(=O)Cn1c(=O)c2c(nc3n2CC(C)CN3Cc2ccccc2)n(C)c1=O (stereo unspecified)	x	x	1	x	x	x	x	x
Cc1ccc(-c2nc3ccccn3c2NCc2ccc3c(c2)OCO3)cc1	-6	123	109*	-1	13	1.5	79*	85*
COc1c2occc2c(OC)c2c(=O)cc(C(F)(F)F)oc12	-10	93	84*	0	-12	0.74	86*	22*
O=C(c1ccc(Br)cc1)N1CCC2(CC1)NCCc1[nH]cnc12	x	x	-2	x	x	x	x	x
COc1cc(NC(=O)c2ccnn2C)c(OC)cc1Cl	-1	105	129*	1	2	1.1	135*	23*
COCCCNC(=S)NNC(=O)c1cccnc1	-16	93	108*	1	-13	1	33	6
Cc1ccc(Cn2nc(C)c(/C=N/NC(=O)c3cccnc3)c2C)cc1	-2	96	32	1	1	0.93	x	x
O=[N+]([O-])c1cccc(NC(=S)N2CCc3ccccc3C2)c1	-93	114	105*	1	6	1.2	92*	54*
CCn1nnc2cc(C(=O)NCCc3ccccc3F)ccc21	x	x	-4	x	x	x	x	x
COC(C)(C)[C@]12CC(O)(c3ccccc3)ON1[C@H]1CCCCC1N2O (stereo partly specified)	-12	103	0	0	5	0.94	x	x
COc1cc2c(cc1NC(=S)Nc1cccc(C(F)(F)F)c1)oc1ccccc12	-2	102	107*	0	-6	1	92*	29*
O=C(Nc1ccc(Br)cc1)c1ccccc1Br	x	x	5	x	x	x	x	x
CCC(=O)Nc1c(C(=O)Nc2ccc3c(c2)OCCO3)oc2ccccc12	-56	144*	87*	0	123	1.9	19	30*
